This is an account of results in ChEMBL document CHEMBL3994569, “Synthesis, anti-varicella-zoster virus and anti-cytomegalovirus activity of quinazoline-2,4-diones containing isoxazolidine and phosphonate substructures” (Eur J Med Chem, 2017).

Series [1] in a line: Cytotoxicity against virus infected HEL cells assessed as alteration in cell morphology by microscopic method. It counts as cell-based. As to conditions: human. An outline of the steps: (§1)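 In the HEL cultures used for the antiviral assays, cell morphology was examined microscopically across varying compound concentrations. MCC is the minimum concentration causing a microscopically detectable alteration of cell morphology.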

Series [2] is described as follows: Cytotoxicity against HEL cells infected with Varicella-Zoster virus assessed as alteration in cell morphology by microscopic method. It counts as cell-based. The settings on record: human, HEL cells infected with Varicella-Zoster virus. The method in brief: as §1
A further series has as its system HMEC-1. Put plainly: Anti-proliferative activity against HMEC1 cells by coulter counter method. The format is ADME, cell-based, Homo sapiens. The method in brief:
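HMEC-1 cells at 300,000–500,000 cells/mL, mixed 1:1 by volume with serial dilutions of test compound, incubated at 37 °C. Cell number counted by Coulter counter.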

In series [3] the test system is Human alphaherpesvirus 3. The series is described as follows: Antiviral activity against thymidine kinase deficient Varicella-Zoster virus 07-1 infected in HEL cells assessed as reduction in virus plaque formation. The format is functional, cell-based. An outline of the steps: (§2)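 Confluent HEL fibroblast cultures were infected with VZV at an input of 100 PFU and incubated with varying compound concentrations. Plaques were counted once plaque formation was complete in untreated infected controls.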

In the next series the test system is CCRF-CEM. The series is described as follows: Anti-proliferative activity against human CEM cells measured after 72 hrs by coulter counter method. It counts as ADME, cell-based. An outline of the steps:
(§3)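 Cells at 300,000–500,000 cells/mL, combined 1:1 by volume with compound dilutions, incubated at 37 °C: L1210 for two days, CEM for three days, HeLa for four days. Cells counted by Coulter counter.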

In series [4] the test system is HEL. Put plainly: Cytotoxicity against HEL cells infected with Cytomegalovirus assessed as growth inhibition. It counts as cell-based. The settings on record: human.
The test system of series [5] is Cytomegalovirus. The series is described as follows: Antiviral activity against Cytomegalovirus Davis infected in HEL cells assessed as reduction in virus plaque formation. The format is functional, cell-based. An outline of the steps: (§4)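 Confluent HEL fibroblast cultures infected with 100 PFU of HCMV and kept with varying compound concentrations. Plaques scored once plaque formation was complete in untreated infected controls.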

In another series the test system is HeLa. The series is described as follows: Anti-proliferative activity against human HeLa cells measured after 4 days by coulter counter method. It counts as ADME, cell-based. The method in brief:
as §3

In the next series the test system is L1210. Put plainly: Anti-proliferative activity against mouse L1210 cells measured after 48 hrs by coulter counter method. It counts as ADME, cell-based. An outline of the steps: as §3
Series [6] concerns HEL. The series is described as follows: (§5) Cytotoxicity against HEL cells infected with Cytomegalovirus assessed as alteration in cell morphology by microscopic method. The settings on record: human, hel. It counts as cell-based. An outline of the steps:
as §1

The test system of series [7] is Cytomegalovirus. The series is described as follows: Antiviral activity against Cytomegalovirus AD169 infected in HEL cells assessed as reduction in virus plaque formation. It counts as functional, cell-based. The method in brief: as §4
The subject of series [8] is Human alphaherpesvirus 3. The series is described as follows: Antiviral activity against thymidine kinase expressing Varicella-Zoster virus OKA infected in HEL cells assessed as reduction in virus plaque formation. It counts as functional, cell-based, strain Oka vaccine. The method in brief: as §2
Series [9] can be described thus: as §5. The format is cell-based. As to conditions: human, HEL cells infected with Cytomegalovirus. An outline of the steps:
as §1

Series [10] relates to HEL. Put plainly: Cytotoxicity against HEL cells infected with Varicella-Zoster virus assessed as growth inhibition. It counts as cell-based. The settings on record: human, hel.
Where [11] appears, read: Human alphaherpesvirus 3, 07-1, HEL.
Setting [12] is: Human alphaherpesvirus 3, strain Oka vaccine, HEL.
Where [13] appears, read: Human betaherpesvirus 5, Davis, HEL.
Setting [14] is: Human betaherpesvirus 5, AD169, HEL.

Each structure is given as a SMILES string.

Take `NC(=O)c1ncn([C@@H]2O[C@H](CO)[C@@H](O)[C@H]2O)n1` [RIBAVIRIN]: the MCC in [1] was at least 250 µM.
On to `Nc1nc2c(ncn2COCCO)c(=O)[nH]1` [ACYCLOVIR], for which the MCC in series [1] was over 250 µM; in [2], over 440 µM.
As to `CCOP(=O)(OCC)C1CC(Cn2c(=O)n(Cc3cccc(F)c3)c(=O)c3ccccc32)ON1Cc1ccccc1` (mixture of isomers; trans), the half-maximal inhibitory concentration (IC50) (commonly the concentration that inhibits the measured activity by half) in the series with HMEC-1 (hmec-1) stood at 28 µM; with CCRF-CEM (ccrf-cem), 17 µM; in the series with HeLa (hela), 63 µM; in the series on L1210 (l1210) it was 17 µM. The EC50 (usually the concentration needed to bring the measured effect to its halfway point) in the series with Human alphaherpesvirus 3 [3] stood at 20 µM; in the series on Cytomegalovirus [5] it was 8.94 µM; with Cytomegalovirus [7], 9.9 µM. Also, in the series on HEL [4], the CC50 (in general, the concentration at which the toxic effect on the cells reaches its halfway point) amounted to 20.8 µM. In the series on HEL [6], the MCC was determined as 100 µM.
For `CCOP(=O)(OCC)C1CC(Cn2c(=O)n(Cc3cccc(F)c3)c(=O)c3ccccc32)ON1Cc1ccccc1` (mixture of isomers; cis), the IC50 in the series on HMEC-1 (hmec-1) was determined as 204 µM; with CCRF-CEM (ccrf-cem), 49 µM; with HeLa (Homo sapiens, HeLa, 96 h), 73 µM; in the series on L1210 (l1210), 89 µM. The concentration for a half-maximal effect (EC50) in the series with Human alphaherpesvirus 3 [3] (setting [11]), in the series with Cytomegalovirus [5], in the series with Human alphaherpesvirus 3 [8] (setting [12]) and with Cytomegalovirus [7] was over 20 µM throughout. In addition, the MCC in [2] was 100 µM; in the series with HEL [6], 20 µM.
For the molecule `CCOP(=O)(OCC)[C@@H]1C[C@@H](Cn2c(=O)n(C(=O)c3ccccc3)c(=O)c3ccccc32)ON1Cc1ccccc1` (relative stereo), the EC50 with Human alphaherpesvirus 3 [3] (setting [11]) was over 20 µM; with Cytomegalovirus [5] (setting [13]), over 20 µM; in the series on Human alphaherpesvirus 3 [8] (setting [12]), 8.5 µM; in the series on Cytomegalovirus [7] (setting [14]), over 20 µM. The half-maximal inhibitory concentration (IC50) was at least 250 µM in the series on CCRF-CEM (Homo sapiens, CCRF-CEM, 72 h); over 250 µM with HeLa (Homo sapiens, HeLa, 96 h); 154 µM in the series with L1210 (Mus musculus, L1210, 48 h). Besides, the MCC in series [2] and in series [9] was 100 µM throughout. For the same molecule, the half-maximal cytotoxic concentration (CC50) in the series on HEL [10] is 28.9 µM.
As to `CCOP(=O)(OCC)C1CC(Cn2c(=O)n(C(=O)c3ccccc3F)c(=O)c3ccccc32)ON1Cc1ccccc1` (mixture of isomers), the half-maximal inhibitory concentration (IC50) is over 250 µM in the series on HMEC-1 (Homo sapiens, HMEC-1); 158 µM in the series on CCRF-CEM (Homo sapiens, CCRF-CEM, 72 h); at least 250 µM with HeLa (Homo sapiens, HeLa, 96 h); 155 µM in the series on L1210 (Mus musculus, L1210, 48 h). Also, the concentration giving a half-maximal response (EC50) is 20 µM with Human alphaherpesvirus 3 [3] (setting [11]), over 20 µM with Cytomegalovirus [5] (setting [13]), 16.7 µM in the series on Human alphaherpesvirus 3 [8] (setting [12]) and over 20 µM in the series with Cytomegalovirus [7] (setting [14]). Moreover, the MCC in series [2] and in series [9] was 100 µM throughout. The CC50 in the series with HEL [10] was found to be 21.4 µM.
On to `CCOP(=O)(OCC)[C@@H]1C[C@@H](Cn2c(=O)n(C(=O)c3cccc(F)c3)c(=O)c3ccccc32)ON1Cc1ccccc1` (relative stereo), for which the half-maximal inhibitory concentration (IC50) was over 250 µM in the series with HMEC-1 (Homo sapiens, HMEC-1); 224 µM in the series with CCRF-CEM (Homo sapiens, CCRF-CEM, 72 h); over 250 µM in the series on HeLa (Homo sapiens, HeLa, 96 h); 170 µM in the series on L1210 (Mus musculus, L1210, 48 h). Moreover, the EC50 is 8.5 µM with Human alphaherpesvirus 3 [3] (setting [11]), over 20 µM in the series on Cytomegalovirus [5] (setting [13]), 8.7 µM in the series with Human alphaherpesvirus 3 [8] (setting [12]) and over 20 µM with Cytomegalovirus [7] (setting [14]). Besides, the MCC in series [2] worked out at 100 µM; in series [9] it was 20 µM. The half-maximal cytotoxic concentration (CC50) in the series on HEL [10] is 9.8 µM.
Regarding `CCOP(=O)(OCC)C1CC(Cn2c(=O)n(Cc3cccc(F)c3)c(=O)c3ccccc32)ON1C` (mixture of isomers), the concentration for half-maximal inhibition (IC50) with HMEC-1 (Homo sapiens, HMEC-1) worked out at 149 µM; in the series on CCRF-CEM (Homo sapiens, CCRF-CEM, 72 h), 77 µM; in the series on HeLa (Homo sapiens, HeLa, 96 h) it was 86 µM; in the series on L1210 (Mus musculus, L1210, 48 h), 118 µM. For the same molecule, the EC50 is 27.1 µM with Human alphaherpesvirus 3 [3] (setting [11]), 44.7 µM in the series on Cytomegalovirus [5] (setting [13]), 7 µM in the series on Human alphaherpesvirus 3 [8] (setting [12]) and over 20 µM in the series on Cytomegalovirus [7] (setting [14]). Besides, the figures for the MCC in [2] and in [9] were at least 100 µM and 100 µM, respectively. For the same molecule, the CC50 in the series with HEL [10] came to 36.8 µM.
For `CCOP(=O)(OCC)C1CC(Cn2c(=O)n(Cc3ccccc3)c(=O)c3ccccc32)ON1Cc1ccccc1` (mixture of isomers; trans), the concentration giving a half-maximal response (EC50) is over 20 µM in the series on Human alphaherpesvirus 3 [3], 13.1 µM in the series with Cytomegalovirus [5], over 20 µM in the series on Human alphaherpesvirus 3 [8] and at least 14.5 µM with Cytomegalovirus [7]. Also, the figures for the IC50 in the series with CCRF-CEM (ccrf-cem), in the series on HeLa (hela) and in the series with L1210 (l1210) were 15 µM, 73 µM and 17 µM, respectively. Moreover, the cytotoxic concentration (CC50) in the series on HEL [4] came out at 41.7 µM.
